Our source for the Km, Vmax and Ratio values is ChEMBL document CHEMBL1121509, “Metabolic N-hydroxylation. Use of substituent variation to modulate the in vitro bioactivation of 4-acetamidostilbenes” (J Med Chem, 1980).

What all share (format): ADME
Holding throughout (conditions): microsomes

The nature of data set [1]: Compound was evaluated for the apparent kinetic constant (Km) for the microsomal oxidation (4'-hydroxy metabolite).
Data set [2] can be described thus: Compound was evaluated for the apparent kinetic constant (Km) for the microsomal oxidation (hydroxamic acid metabolite).
Data set [3] is described as follows: Compound was evaluated for the kinetic constant (Vmax) for the microsomal oxidation (4'-hydroxy metabolite); Values are pmol(1/mg of microsomal protein)min.
A short description of data set [4]: Compound was evaluated for the kinetic constant (Vmax) for the microsomal oxidation (hydroxamic acid metabolite); Values are pmol(1/mg of microsomal protein)min. More on the design: unit: pmol/min/mg protein.
The nature of data set [5]: Selectivity ratio of Vmax and Km for microsomal oxidation (4'-hydroxy metabolite). An outline of the steps:
(§1)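 V/K computed as Vmax/Km, an apparent first-order rate constant […], from Wilkinson-fitted kinetic constants of 10-min, 37 °C liver microsomal incubations with NADPH-generating system and paraoxon; metabolites quantified by TLC and dual-label (¹⁴C/³H) radiochemical assay.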

Data set [6] can be described thus: Selectivity ratio of Vmax and Km for microsomal oxidation (hydroxamic acid metabolite). The essentials:
as §1

A short description of data set [7]: Selectivity ratio of Vmax and Km for microsomal oxidation. An outline of the steps: as §1
Data set [8] is described as follows: Compound was evaluated for the apparent kinetic constant (Km) for the microsomal oxidation (omega-1 hydroxy metabolite).
Data set [9] can be described thus: Selectivity ratio of Vmax and Km for microsomal oxidation (omega-1 hydroxy metabolite). The essentials:
as §1

A short description of data set [10]: Compound was evaluated for the kinetic constant (Vmax) for the microsomal oxidation (omega-1 hydroxy metabolite); Values are pmol(1/mg of microsomal protein)min.
The nature of data set [11]: Compound was evaluated for the apparent kinetic constant (Km) for the microsomal oxidation (glycolamide metabolite).
Data set [12] can be described thus: Compound was evaluated for the kinetic constant (Vmax) for the microsomal oxidation (glycolamide metabolite); Values are pmol(1/mg of microsomal protein)min.
A short description of data set [13]: Selectivity ratio of Vmax and Km for microsomal oxidation (glycolamide metabolite). The essentials: as §1
The nature of data set [14]: Compound was evaluated for the apparent kinetic constant (Km) for the microsomal oxidation (hydroxymethyl metabolite).
Data set [15] in a line: Compound was evaluated for the kinetic constant (Vmax) for the microsomal oxidation (hydroxymethyl metabolite); Values are pmol(1/mg of microsomal protein)min.
Data set [16] in a line: Compound was evaluated for the kinetic constant (Vmax) for the microsomal oxidation (hydroxamic acid metabolite).

For `CC(=O)Nc1ccc(/C=C/c2ccccc2)cc1`, the values for the Km in [1] and in data set [2] were 500 µM and 2800 µM, respectively. Moreover, the Vmax turned out to be 467 in data set [3] and 2767 in data set [4]. Besides, the figures for the Ratio in data set [5] and in data set [6] were 0.93 and 0.99, respectively.
In the case of `CC(=O)Nc1ccc(/C=C/c2ccc(C#N)cc2)cc1`, the Km in data set [2] worked out at 310 µM. Also, in [4], the Vmax was 677. In addition, in data set [7], the Ratio is given as 2.18.
For the compound `CCCCOc1ccc(/C=C/c2ccc(NC(C)=O)cc2)cc1`, the Michaelis constant (Km) in data set [2] is 1200 µM; in [8] it was 1100 µM. The Vmax in [4] was 330; in data set [10], 530. Also, the figures for the Ratio in [6] and in [9] were 0.28 and 0.48, respectively.
As for `CC(=O)Nc1ccc(/C=C/c2ccc(F)cc2)cc1`, the figures for the Km in data set [11] and in [2] were 3300 µM and 2900 µM, respectively. Moreover, the values for the Vmax in [12] and in data set [4] were 27 and 88, respectively. Further, the Ratio in data set [13] worked out at 0.008; in data set [6], 0.03.
In the case of `CC(=O)Nc1ccc(/C=C/c2ccc(Br)cc2)cc1`, in data set [2], the Km worked out at 1900 µM. Further, the Vmax in [4] is listed as 457. Also, the Ratio in data set [7] is on record as 0.24.
With `CC(=O)Nc1ccc(/C=C/c2ccc(C(C)(C)C)cc2)cc1`, in data set [14], the Km was 90 µM. For the same compound, the Vmax in [15] was determined as 1129. Besides, in data set [7], the Ratio was 12.54.
As to `CC(=O)Nc1ccc(/C=C/c2ccc(Cl)cc2)cc1`, the results for the Km in [11] and in data set [2] were 3500 µM and 3300 µM, respectively. Moreover, the figures for the Vmax in [12] and in data set [4] were 17 and 98, respectively. The Ratio was determined as 0.005 in [13] and 0.03 in [6].
In the case of `CC(=O)Nc1ccc(/C=C/c2ccc(C)cc2)cc1`, the Km in [2] stood at 60 µM. The Vmax in [16] was 243. Moreover, the Ratio in [6] is listed as 4.05.

Usually Km stands for the substrate concentration at which the rate is half of its maximum.
